Measurements collected from several papers.
Lines come from different studies, so protocols differ.
Technique: competition with immobilised ligand
RPS6KA3 N-terminal kinase domain: Ribosomal protein S6 kinase alpha-3, N-terminal kinase domain (RPS6KA3, Homo sapiens, UniProt P51812)
RPS6KA3 C-terminal kinase domain: Ribosomal protein S6 kinase alpha-3, C-terminal kinase domain (RPS6KA3, Homo sapiens, UniProt P51812)

Compound	target	observed	concentration	remaining binding [%]
Cc1cnc(Nc2ccc(C(=O)N3CCC(N4CCCC4)CC3)cc2)nc1-c1cc2ccccc2s1	RPS6KA3 N-terminal kinase domain	binding	1 µM	22
C=CC(=O)N1CCC(C(=O)NCC(=O)N2CCN(c3nc(-c4cnc(N)nc4C(F)F)nc(N4CCOCC4)n3)CC2)CC1	RPS6KA3 N-terminal kinase domain	binding	1 µM	85
Cc1noc([C@H]2C[C@@H](c3ccc(C(F)(F)F)cc3)CN(C(=O)N3CCS(=O)(=O)C3)C2)n1	RPS6KA3 N-terminal kinase domain	cell-free assay	1 µM	100
Nc1ncc2c(n1)-c1c([nH]c3ccc(C#CC4CC4)cc13)CCCC2	RPS6KA3 N-terminal kinase domain	binding	1 µM	73
C[C@@]1(Cc2ccc(C#N)cc2)C(=O)N(c2cc(Cl)cc(Cl)c2)c2ncc(C(=O)NC3(c4nc(C5CCC5)no4)CC3)n21	RPS6KA3 C-terminal kinase domain	cell-free assay	1 µM	100
O=C(NCCCN1CCOCC1)c1ccc(Nc2ncc(Cl)c(-c3ccc(Cl)s3)n2)cc1	RPS6KA3 C-terminal kinase domain	binding	1 µM	100
COc1cnc(Nc2cccc(S(N)(=O)=O)c2)nc1N1CCN(c2ccccc2)C(=O)C1	RPS6KA3 N-terminal kinase domain	binding	1 µM	64
CCN1CCN(Cc2ccc(C(=O)Nc3ccc(C)c(Oc4ccc5c(c4)CC(=O)N5)c3)cc2C(F)(F)F)CC1	RPS6KA3 N-terminal kinase domain	binding	1 µM	100
Cc1cnn2ncc(-c3ccnc(N(C)C)n3)c2c1	RPS6KA3 N-terminal kinase domain	binding	1 µM	95
CNC(=O)[C@@H]1CC[C@@H](n2c(-c3ccc4cnccc4c3)nc3ccc(C(=O)NCc4cccc(C(N)=O)c4)cc32)C1	RPS6KA3 N-terminal kinase domain	binding	1 µM	87
COc1ncc2cc3ccccc3nc2c1C#N	RPS6KA3 N-terminal kinase domain	cell-free assay	5 µM	89
Cc1c(NC(=O)c2cc(C(N)=O)nc3cc(F)ccc23)c(C(F)(F)F)nn1Cc1ccc(C(C)(C)C)cc1	RPS6KA3 C-terminal kinase domain	cell-free assay	1 µM	100
COc1cnc(Nc2cccc(S(N)(=O)=O)c2)nc1N1CCN(c2ccccc2)CC1	RPS6KA3 C-terminal kinase domain	binding	1 µM	81
O=C(NCCCN1CCOCC1)c1ccc(Nc2nccc(-c3cc4ccccc4s3)n2)cc1	RPS6KA3 C-terminal kinase domain	binding	1 µM	73
Cc1nccc(COC(=O)N2C[C@@H]3[C@@H](CNC(=O)c4ccc5[nH]nnc5c4)[C@@H]3C2)n1	RPS6KA3 C-terminal kinase domain	cell-free assay	1 µM	86
C[C@H]1CCN(c2nccc(-c3cnn4ncccc34)n2)C1	RPS6KA3 N-terminal kinase domain	binding	1 µM	78
N#Cc1ccccc1CSc1nnc2c(n1)[nH]c1ccccc12	RPS6KA3 N-terminal kinase domain	binding	10 µM	80

Compound	target	observed	concentration	remaining binding [%]
C[C@@H](c1ccc(-n2cnc3c(N)ncnc32)cc1)N1CCc2nn(C)c(Cc3ccccc3)c2C1=O	RPS6KA3 C-terminal kinase domain	binding	0.1 µM	94
CN(C)c1nccc(-c2cnc3ncccn23)n1	RPS6KA3 C-terminal kinase domain	binding	1 µM	78
c1cncc(-c2cccc(Nc3nccc(NC4CCCCC4)n3)c2)c1	RPS6KA3 N-terminal kinase domain	binding	10 µM	42
O=C(c1ccc(Nc2nccc(-c3cc4ccccc4s3)n2)cc1)N1CCC(N2CCCC2)CC1	RPS6KA3 C-terminal kinase domain	binding	1 µM	66
FC(F)(F)Oc1cccc(-c2cnc3ccc(-c4ccncc4)nn23)c1	RPS6KA3 C-terminal kinase domain	binding	5 µM	69
CN(C)c1ncc(F)c(-c2cnn3ncccc23)n1	RPS6KA3 C-terminal kinase domain	binding	1 µM	68
O=C(O)[C@H]1[C@H](Cn2nnc3ccccc3c2=O)CC[C@@H]1C(=O)c1ccc(OCCC2CCOCC2)cc1	RPS6KA3 N-terminal kinase domain	cell-free assay	1 µM	81
O=C(c1ccc(Nc2ncc(Cl)c(-c3cc4ccccc4s3)n2)cc1)N1CCC(N2CCCC2)CC1	RPS6KA3 C-terminal kinase domain	binding	1 µM	77
O=C(NCC1CCOCC1)c1n[nH]cc1NC(=O)c1c(F)cccc1F	RPS6KA3 N-terminal kinase domain	binding	1 µM	78
O=C(c1ccc(Nc2ncc(Cl)c(-c3ccc(Cl)s3)n2)cc1)N1CCC(N2CCCC2)CC1	RPS6KA3 N-terminal kinase domain	binding	1 µM	30
CN(C)c1nccc(-c2cnn3ncccc23)n1	RPS6KA3 C-terminal kinase domain	binding	1 µM	99
CN(c1ccnc(CNc2nc(Nc3ccc4c(c3)CC(=O)N4)ncc2C(F)(F)F)n1)S(C)(=O)=O	RPS6KA3 N-terminal kinase domain	cell-free assay	1 µM	25
N[C@H]1CCN(c2nccc(-c3cnn4ncccc34)n2)C1	RPS6KA3 N-terminal kinase domain	binding	1 µM	89
C[C@H](NC(=O)c1cnc2n1[C@](C)(Cc1ccc(C#N)cc1)C(=O)N2c1cc(Cl)c(F)c(Cl)c1)C(=O)NC1(c2ccccn2)CC1	RPS6KA3 N-terminal kinase domain	cell-free assay	1 µM	100
c1cnn2ncc(-c3ccnc(N4CCC45COC5)n3)c2c1	RPS6KA3 N-terminal kinase domain	binding	1 µM	61
O=C1NC(c2ccccn2)Sc2ccccc21 (stereo not shown)	RPS6KA3 N-terminal kinase domain	cell-free assay	1 µM	72
O=C(Nc1c[nH]nc1C(=O)NC1CCNCC1)c1cc(F)cc(F)c1	RPS6KA3 C-terminal kinase domain	binding	1 µM	100
